ChEMBL document CHEMBL3600364, “Modification of N-(6-(2-methoxy-3-(4-fluorophenylsulfonamido)pyridin-5-yl)-[1,2,4]triazolo[1,5-a]pyridin-2-yl)acetamide as PI3Ks inhibitor by replacement of the acetamide group with alkylurea” (Bioorg Med Chem, 2015)

Assays:
A549 = assay: Cytotoxicity against human A549 cells after 72 hrs by MTT assay; type: functional, cell-based; conditions: A549, 72 h
Method in brief: (§1)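 Cells (1500–4000/well) were plated for 24 h, then exposed to serial concentrations for 72 h at 1% DMSO final. MTT was added for 4 h, formazan dissolved in DMSO, and OD read at 490 nm. IC50 (μM) came from three experiments run in triplicate.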

[1] = Ratio of compound LD50 to compound B LD50 for po dosed mouse; type: ADME, organism-based; conditions: in vivo
MCF7 = assay: Cytotoxicity against human MCF7 cells after 72 hrs by MTT assay; type: functional, cell-based; conditions: MCF7, 72 h; method in brief: as §1
[2] = Acute toxicity in po dosed mouse; type: organism-based; conditions: in vivo
Method in brief: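 Mouse acute oral toxicity (20.1 ± 1.9 g) by up-and-down procedure per OECD guideline 425. Compound dissolved in NMP, diluted with PEG400 and H2O (NMP/PEG400/H2O 1:8:1 v/v), given orally. Starting dose 50 mg/kg or 100 mg/kg depending on compound, slope factor sigma 0.12. Dosing stopped per AOT425StatPgm stopping rules.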

HCT-116 [3] = assay: Cytotoxicity against human HCT116 cells after 72 hrs by MTT assay; type: functional, cell-based; conditions: HCT-116, 72 h; method in brief: as §1
U-87 MG = assay: Cytotoxicity against human U87MG cells after 72 hrs by MTT assay; type: functional, cell-based, U-87MG ATCC; method in brief: as §1
[4] = target: T1, Phosphatidylinositol 4,5-bisphosphate 3-kinase catalytic subunit alpha isoform (Homo sapiens, UniProt P42336); assay: Inhibition of PI3Kalpha (unknown origin) assessed as reduction of ATP level after 40 mins by luciferase based luminescence assay
[5] = target: T1, Phosphatidylinositol 4,5-bisphosphate 3-kinase catalytic subunit alpha isoform; assay: Ratio of BEZ235 IC50 to compound IC50 for PI3Kalpha (unknown origin) assessed as reduction of ATP level after 40 mins by luciferase based luminescence assay
[6] = target: T2, Phosphatidylinositol 4,5-bisphosphate 3-kinase catalytic subunit delta isoform (Homo sapiens, UniProt O00329); assay: Inhibition of PI3Kdelta (unknown origin) assessed as reduction of ATP level after 40 mins by luciferase based luminescence assay
T2 sequence (O00329 whole entry): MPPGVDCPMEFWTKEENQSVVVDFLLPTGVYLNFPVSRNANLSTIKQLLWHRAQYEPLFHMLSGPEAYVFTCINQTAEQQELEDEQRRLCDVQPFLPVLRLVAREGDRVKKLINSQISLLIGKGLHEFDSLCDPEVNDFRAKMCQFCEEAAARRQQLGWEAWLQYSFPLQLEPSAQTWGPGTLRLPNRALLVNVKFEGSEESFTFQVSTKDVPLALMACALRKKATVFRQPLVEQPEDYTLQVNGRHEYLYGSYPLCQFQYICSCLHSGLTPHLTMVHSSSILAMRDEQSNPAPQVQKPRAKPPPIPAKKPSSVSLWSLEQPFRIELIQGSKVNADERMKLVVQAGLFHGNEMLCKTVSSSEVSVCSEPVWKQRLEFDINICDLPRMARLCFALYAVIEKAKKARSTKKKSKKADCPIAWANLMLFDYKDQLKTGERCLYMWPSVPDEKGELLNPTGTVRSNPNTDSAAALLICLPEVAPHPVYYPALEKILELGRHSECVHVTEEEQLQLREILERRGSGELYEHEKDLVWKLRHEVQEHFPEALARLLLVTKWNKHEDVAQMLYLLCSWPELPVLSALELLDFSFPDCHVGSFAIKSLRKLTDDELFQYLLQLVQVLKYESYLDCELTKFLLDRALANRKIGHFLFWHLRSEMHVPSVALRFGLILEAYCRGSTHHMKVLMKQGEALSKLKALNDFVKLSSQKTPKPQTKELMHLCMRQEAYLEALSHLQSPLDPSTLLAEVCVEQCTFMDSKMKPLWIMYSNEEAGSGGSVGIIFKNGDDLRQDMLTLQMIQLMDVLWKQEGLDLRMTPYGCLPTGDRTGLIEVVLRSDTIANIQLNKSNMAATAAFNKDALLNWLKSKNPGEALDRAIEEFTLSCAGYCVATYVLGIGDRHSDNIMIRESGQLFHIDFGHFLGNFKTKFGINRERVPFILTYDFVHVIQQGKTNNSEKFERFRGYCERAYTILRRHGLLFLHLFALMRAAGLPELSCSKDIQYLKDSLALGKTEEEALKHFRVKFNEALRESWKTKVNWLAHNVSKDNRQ
Method in brief: (§2)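 Each enzyme was tested separately: PI3Kα (p110α/p85α), β (p110β/p85α), γ (p110γ/PIK3R5), δ (p110δ/p85α) or mTOR, with L-α-phosphatidylinositol substrate. […] was measured by luciferase luminescence. Inhibition was normalized to no-compound and no-enzyme controls, and IC50 obtained from dose-response fits.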

HCT-116 [7] = assay: Ratio of BEZ235 IC50 to compound IC50 for human HCT116 cells; type: functional
[8] = target: Serine/threonine-protein kinase mTOR (Homo sapiens, UniProt P42345); assay: Inhibition of mTOR (unknown origin) assessed as reduction of ATP level after 40 mins by luciferase based luminescence assay; method in brief: as §2
CCRF S-180 [9] = assay: Antitumor activity against mouse S180 cells xenografted in mouse assessed as inhibition of tumor growth at 5 mg/kg, po […] for 8 days relative to control; type: functional; conditions: CCRF S-180, po, 192 h, read-out: GI
Method in brief: (§3)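 Mice (20.3 ± 1.6 g) were given 3×10^6 S180 cells subcutaneously in the flank and randomized the next day into groups of 8. Dosing was oral, once daily for 8 days, in NMP/PEG400/H₂O (1:6:3), with a solvent-only group as control. Body weight was recorded daily. On day 9, tumors were excised and weighed, and tumor-weight inhibitory ratio was calculated.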

Mus musculus = assay: Toxicity in mouse S180 cells xenografted in mouse assessed as change in body weight at 5 to 30 mg/kg, po qd for 8 days; type: organism-based, CCRF S-180; conditions: in vivo, 192 h; method in brief: as §3
CCRF S-180 [10] = assay: Antitumor activity against mouse S180 cells xenografted in mouse assessed as inhibition of tumor growth at 10 mg/kg, po […] for 8 days relative to control; type: functional; conditions: CCRF S-180, po, 192 h, read-out: GI; method in brief: as §3
CCRF S-180 [11] = assay: Antitumor activity against mouse S180 cells xenografted in mouse assessed as inhibition of tumor growth at 30 mg/kg, po […] for 8 days relative to control; type: functional; conditions: CCRF S-180, po, 192 h, read-out: GI; method in brief: as §3

T1 sequence (P42336 whole entry, canonical isoform): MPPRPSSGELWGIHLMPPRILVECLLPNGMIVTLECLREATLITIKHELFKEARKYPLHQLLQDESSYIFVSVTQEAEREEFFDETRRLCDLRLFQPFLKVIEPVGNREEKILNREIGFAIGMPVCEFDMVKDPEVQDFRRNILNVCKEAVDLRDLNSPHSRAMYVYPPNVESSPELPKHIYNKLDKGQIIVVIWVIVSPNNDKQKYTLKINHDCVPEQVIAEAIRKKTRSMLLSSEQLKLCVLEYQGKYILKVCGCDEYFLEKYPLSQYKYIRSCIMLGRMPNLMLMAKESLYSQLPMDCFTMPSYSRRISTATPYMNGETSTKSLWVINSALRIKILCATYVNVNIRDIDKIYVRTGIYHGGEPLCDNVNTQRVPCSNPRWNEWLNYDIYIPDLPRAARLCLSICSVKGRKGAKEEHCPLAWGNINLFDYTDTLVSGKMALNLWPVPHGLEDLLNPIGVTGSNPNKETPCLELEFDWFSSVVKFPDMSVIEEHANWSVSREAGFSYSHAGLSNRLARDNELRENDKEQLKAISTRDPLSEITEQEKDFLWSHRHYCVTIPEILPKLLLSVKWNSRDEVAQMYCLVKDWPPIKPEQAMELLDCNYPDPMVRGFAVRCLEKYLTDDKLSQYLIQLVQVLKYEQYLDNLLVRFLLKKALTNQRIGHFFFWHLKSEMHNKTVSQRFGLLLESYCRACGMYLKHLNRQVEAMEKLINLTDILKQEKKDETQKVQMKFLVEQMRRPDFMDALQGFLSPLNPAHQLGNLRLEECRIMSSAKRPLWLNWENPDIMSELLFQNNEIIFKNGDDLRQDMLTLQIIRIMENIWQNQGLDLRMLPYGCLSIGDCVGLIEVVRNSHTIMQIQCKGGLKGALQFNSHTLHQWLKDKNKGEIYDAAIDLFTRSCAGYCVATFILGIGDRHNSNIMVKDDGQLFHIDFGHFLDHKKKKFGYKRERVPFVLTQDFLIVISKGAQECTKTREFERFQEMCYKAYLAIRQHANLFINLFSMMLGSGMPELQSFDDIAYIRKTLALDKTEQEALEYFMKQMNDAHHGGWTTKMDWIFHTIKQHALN

| SMILES | IC50 (A549) | IC50 (MCF7) | IC50 (HCT-116 [3]) | IC50 (U-87 MG) | further results |
| --- | --- | --- | --- | --- | --- |
| CCCNC(=O)Nc1nc2ccc(-c3cnc(OC)c(NS(=O)(=O)c4ccc(F)cc4)c3)cn2n1 | 220 nM | 360 nM | 150 nM | 420 nM | selectivity ratio [1]: 5; LD50 [2]: 156 mg/kg |
| CCN(CC)CCNC(=O)Nc1nc2ccc(-c3cnc(OC)c(NS(=O)(=O)c4ccc(F)cc4F)c3)cn2n1 | 980 nM | 740 nM | 140 nM | 1060 nM | – |
| COc1ncc(-c2ccc3nc(NC(=O)NCCN(C)C)nn3c2)cc1NS(=O)(=O)c1ccc(F)cc1 | 800 nM | 560 nM | 220 nM | 980 nM | – |
| COc1ncc(-c2ccc3nc(NC(C)=O)nn3c2)cc1NS(=O)(=O)c1ccc(F)cc1 | – | – | – | – | LD50 [2]: 28 mg/kg |
| CCN(CC)CCNC(=O)Nc1nc2ccc(-c3cnc(OC)c(NS(=O)(=O)c4ccc(C)cc4)c3)cn2n1 | 730 nM | 410 nM | 170 nM | 670 nM | – |
| COc1ncc(-c2ccc3nc(NC(=O)N4CCCC4)nn3c2)cc1NS(=O)(=O)c1ccc(F)cc1 | 3570 nM | 1660 nM | 1290 nM | 1690 nM | – |
| COc1ncc(-c2ccc3nc(NC(=O)NCC(=O)N4CCCC4)nn3c2)cc1NS(=O)(=O)c1ccc(F)cc1 | 2190 nM | 2130 nM | 140 nM | 1000 nM | – |
| CNC(=O)Nc1nc2ccc(-c3cnc(OC)c(NS(=O)(=O)c4ccc(F)cc4)c3)cn2n1 | 230 nM | 250 nM | 180 nM | 640 nM | – |
| COc1ncc(-c2ccc3nc(NC(=O)NC4CC4)nn3c2)cc1NS(=O)(=O)c1ccc(F)cc1 | 210 nM | 300 nM | 90 nM | 540 nM | IC50 [4]: 7 nM; selectivity ratio [1]: 4; Ratio IC50 [5]: 8; IC50 [6]: 16 nM; Ratio IC50 (HCT-116 [7]): 3; LD50 [2]: 118 mg/kg; IC50 [8]: 275 nM |
| COc1ncc(-c2ccc3nc(NC(=O)NCCN4CCN(C)CC4)nn3c2)cc1NS(=O)(=O)c1ccc(F)cc1 | 1050 nM | 500 nM | 260 nM | 760 nM | – |
| COc1ncc(-c2ccc3nc(NC(=O)NCCN4CCCCC4)nn3c2)cc1NS(=O)(=O)c1ccc(F)cc1 | 610 nM | 200 nM | 150 nM | 1080 nM | – |
| COc1ncc(-c2ccc3nc(NC(=O)N(C)C)nn3c2)cc1NS(=O)(=O)c1ccc(F)cc1 | 1190 nM | 1560 nM | 760 nM | 1780 nM | – |
| COc1ncc(-c2ccc3nc(NC(=O)NCC(=O)N4CCCCC4)nn3c2)cc1NS(=O)(=O)c1ccc(F)cc1 | 2060 nM | 570 nM | 130 nM | 740 nM | – |
| COc1ncc(-c2ccc3nc(NC(=O)NCC(=O)N4CCOCC4)nn3c2)cc1NS(=O)(=O)c1ccc(F)cc1 | 2570 nM | 630 nM | 490 nM | 3260 nM | – |
| CCN(CC)CCNC(=O)Nc1nc2ccc(-c3cnc(OC)c(NS(=O)(=O)c4ccc(Cl)cc4)c3)cn2n1 | 680 nM | 680 nM | 120 nM | 760 nM | – |
| CCN(CC)CCNC(=O)Nc1nc2ccc(-c3cnc(OC)c(NS(=O)(=O)c4ccc(F)cc4)c3)cn2n1 | 760 nM | 370 nM | 180 nM | 720 nM | IC50 [4]: 14 nM; inhibition in vivo at 5 mg/kg (CCRF S-180 [9]): 37.3%; selectivity ratio [1]: 18; Ratio IC50 [5]: 3; IC50 [6]: 12 nM; LD50 [2]: 513 mg/kg; IC50 [8]: 123 nM; Activity (Mus musculus): Non-toxic; inhibition in vivo at 10 mg/kg (CCRF S-180 [10]): 49%; inhibition in vivo at 30 mg/kg (CCRF S-180 [11]): 53.6% |
| COc1ncc(-c2ccc3nc(NC(=O)NCCN4CCCC4)nn3c2)cc1NS(=O)(=O)c1ccc(F)cc1 | 960 nM | 380 nM | 230 nM | 1120 nM | – |
| COc1ncc(-c2ccc3nc(NC(=O)NCCN4CCOCC4)nn3c2)cc1NS(=O)(=O)c1ccc(F)cc1 | 420 nM | 210 nM | 130 nM | 560 nM | – |
| Cn1c(=O)n(-c2ccc(C(C)(C)C#N)cc2)c2c3cc(-c4cnc5ccccc5c4)ccc3ncc21 [DACTOLISIB] | 280 nM | 260 nM | 290 nM | 770 nM | – |
